These results are taken from PMC10413464 (ACS Omega, 2023).

Assay [1] deals with Ecoil-tagged FcγRIIIa (V158). Nature of the assay: SPR capture of Ecoil-tagged FcγRIIIa on Kcoil surfaces. In kind it is binding. As to conditions: for FcγRIIIa capture rate: Ecoil-tagged FcγRIIIa 0.25 μg/mL, 10 μL/min, from 25 s test injection. In outline: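 FcγRIIIa V158 was Ecoil-tagged, expressed transiently in CHO-3E7 and purified by metal affinity. Biacore T100 SPR used CM5 chips in HBS-EP at 25 °C. Kcoil surfaces were amine-coupled Cys-free, thiol-coupled Cys- or amine-coupled dimeric Cys-Kcoil. A short 25 s injection gave the capture rate, assumed constant, to set the injection time for a 20 RU capture. The test was repeated before each batch.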

The test system of another assay is Ecoil-EGF. Nature of the assay: SPR capture of Ecoil-EGF on Kcoil surfaces. In kind it is binding. As to conditions: 10 μL/min. The essentials: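 Biacore T100 SPR on CM5 dextran chips, HBS-EP running buffer, 25 °C, 10 Hz collection. A test injection gave the Ecoil-EGF capture rate (RU/s), used to capture about 10 RU. Ecoil-EGF was at 0.05 µg/mL on thiol-coupled Kcoil and 0.1 µg/mL on amine-coupled monomeric or dimeric Kcoil. Surfaces were regenerated with two 15 s pulses of 6 M guanidium-HCl.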

A further assay concerns Ecoil peptide. Nature of the assay: SPR Ecoil peptide interaction with grafted Kcoil peptide. In kind it is binding. Particulars: comparison of the three grafting strategies.
Assay [2] in a line: Ecoil-EGF/hEGF capture on glass slides by ELISA. Type of assay: binding. Particulars: 5 nM hEGF stock, mean ± SD, n = 3. (In general: ELISA stands for enzyme-linked immunosorbent assay.)
The next assay deals with EGFR phosphorylation. As to conditions: read-out: EC50 for EGFR phosphorylation in solution; cited from earlier work.
The target of assay [3] is cysteine-free azidohomoalanine-terminated Kcoil, AhaGG-(KVSALKE)5. Nature of the assay: SPR. For orientation: Surface plasmon resonance follows binding to a sensor surface in real time, without labels.
The target in assay [4] is dimeric Kcoil–Kcoil peptide (oxidized Cys-Kcoil, linked by a disulfide bond). Nature of the assay: SPR.

As to AhaGG-(KVSALKE)5 [Cys-free Kcoil], the FcγRIIIa capture rate in assay [1] was found to be 0.06 RU/s. Besides, the “Ecoil-tagged FcγRIIIa capture (in words)” value in assay [1] (SPR, 20 RU target) is given as “furthest from the 20 RU target”. This molecule had an Ecoil-EGF capture rate in the assay on Ecoil-EGF (Ecoil-EGF 0.1 μg/mL) of 0.32 RU/s.

As for CGG-(KVSALKE)5 [Cys-Kcoil], the “bioavailability (in words)” value in the assay with Ecoil peptide is listed as “highest percentage of bioavailability”. The molecule further came in with a FcγRIIIa capture rate in assay [1] of 0.57 RU/s. The same molecule gave an Ecoil-EGF capture rate in the assay on Ecoil-EGF (Ecoil-EGF 0.05 μg/mL) of 1.32 RU/s.

The EC50 is the concentration giving half of the maximal effect. Turning to “hEGF: Recombinant human EGF (hEGF, #236-EG)”, the “density on amine surface after 2 h (non-specific adsorption)” value in assay [2] (amine surface) is reported as 0.50 ± 0.01 pmol/cm^2. Further, in assay [2] (thiol surface), the “density on thiol surface after 2 h (non-specific adsorption)” value is listed as 0.50 ± 0.01 pmol/cm^2. For the same molecule, the EC50 in the assay with EGFR phosphorylation is 4 nM.

B1: Ecoil peptide [(EVSALEK)5] (peptide)
peptide: Ac-EVSALEKEVSALEKEVSALEKEVSALEKEVSALEK-NH2
One may read the koff as a measure of how fast the partners let go of each other. Higher therefore signals a short-lived complex. In the case of B1, the koff came to 0.000308 s⁻¹ in assay [3] and 0.000468 s⁻¹ in assay [4].
